High-throughput results deposited in PubChem BioAssay by The Scripps Research Institute Molecular Screening Center.
PAFAH1B2 FP inh – inhibitors of human PAFAH1B2. P68402. recombinant PAFAH1B2, FP-rhodamine activity probe, fluorescence polarization. inhibition, % at 3.39 µM. hit rate 1.2% among 340,000. AID 492953;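 active = inhibition above the mean of all tested compounds plus 3 SD, cut at about 24% in these data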;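 note: 0% = enzyme with DMSO and 100% = wells lacking PAFAH1B2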
Target sequence (P68402 whole entry, looked up): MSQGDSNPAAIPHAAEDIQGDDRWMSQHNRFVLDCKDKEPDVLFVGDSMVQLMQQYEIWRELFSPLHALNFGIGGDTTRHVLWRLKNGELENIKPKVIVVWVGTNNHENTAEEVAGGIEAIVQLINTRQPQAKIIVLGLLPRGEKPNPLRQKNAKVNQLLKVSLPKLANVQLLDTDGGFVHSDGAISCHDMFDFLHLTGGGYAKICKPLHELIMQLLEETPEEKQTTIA
RBBP9 inh – inhibitors of human serine hydrolase RBBP9. O75884. recombinant RBBP9, FP-Rh probe fluorescence polarization. inhibition, % at 7.94 µM. hit rate 0.2% among 220,000;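 active = inhibition above the campaign mean of all tested compounds plus 3 SD, cut at about 14% in these data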;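 note: plate controls were DMSO wells with RBBP9 for no effect and wells lacking RBBP9 protein for full effect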
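Test system: recombinant human RBBP9; Timing: 30 min then 45 min, 25 °C; Detection: fluorescence polarization; Control set: RBBP9 with DMSO as uninhibited control, no-protein wells as full inhibition; Compound dosing: one concentration, 7.94 µM nominal, 0.794% DMSO; Probe or stimulus: FP-Rh activity-based probe, 375 nM before mixing.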
PAFAH1B3 FP inh – inhibitors of human PAFAH1B3. Q15102. recombinant PAFAH1B3, FP-rhodamine probe, fluorescence polarization. inhibition, % at 3.39 µM. hit rate 0.28% among 340,000. AID 492972;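 active = inhibition above the screen-wide average of all tested compounds plus 3 SD, cut at about 25% in these data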;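 note: 0% = enzyme with DMSO only and 100% = wells lacking PAFAH1B3 protein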
Target sequence (Q15102 whole entry, looked up): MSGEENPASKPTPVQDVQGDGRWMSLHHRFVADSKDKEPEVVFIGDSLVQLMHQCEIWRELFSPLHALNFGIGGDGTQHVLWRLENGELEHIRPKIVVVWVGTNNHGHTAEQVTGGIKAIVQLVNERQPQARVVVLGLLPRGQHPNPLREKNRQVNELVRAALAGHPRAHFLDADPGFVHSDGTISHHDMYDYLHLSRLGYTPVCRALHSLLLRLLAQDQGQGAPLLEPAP
PAFAH2 FP inh – PAFAH2 (human) inhibition. AID 492956. Q99487. inhibition, % at 3.39 µM. recombinant PAFAH2, FP-rhodamine activity probe, fluorescence polarization. hit rate 0.99% among 340,000;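 active = inhibition above the mean over all tested compounds plus 3 SD, cut at about 30% in these data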;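 note: inhibitors block probe labeling of enzyme so polarization drops; 0% = enzyme with DMSO and 100% = wells lacking PAFAH2 protein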
pPAFAH inh – inhibitors of human plasma PAF acetylhydrolase (pPAFAH); recombinant pPAFAH, FP-rhodamine probe fluorescence polarization; inhibition, % at 3.39 µM; hit rate 1.5% among 330,000; AID 463082;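 active = inhibition above the mean inhibition across the screen plus 3 SD, cut at about 25% in these data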;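 note: inhibitors block binding of the rhodamine activity-based probe so polarization drops; 0% = enzyme with DMSO and 100% = wells lacking pPAFAH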
Active calls of the source: *; / = not tested or not shown. Rows were chosen to be rich in hits. Some 2.7% of all compounds tested hit in one or more screens of this group.

SMILES | PAFAH1B2 FP inh | RBBP9 inh | PAFAH1B3 FP inh | PAFAH2 FP inh | pPAFAH inh
O=C(COC(=O)c1ccc(OC(F)(F)F)cc1)Nc1ncccn1 | 0.5 | / | -0.8 | 14.8 | 24.8*
Cc1c(C(=O)O)cccc1-c1ccc(/C=N/Nc2ccc(Br)cc2)o1 | 2.8 | -3.9 | 6.1 | 20.1 | 25.8*
CCOC(=O)C1=C(C)N=c2s/c(=C\c3ccc(C(=O)O)cc3)c(=O)n2C1c1ccc(OC)cc1OC (stereo not given) | 3.0 | / | 6.2 | 4.3 | 1.1
O=C(NN=C1C2CC3CC(C2)CC1C3)c1ccncc1 | 0.6 | -4.6 | 6.4 | 4.3 | 4.5
CC(C)Cc1csc(NC(=O)c2ccc(Cl)cc2)c1C(=O)O | 4.7 | 0.6 | 5.2 | 42.4* | 11.1
COc1cc(/C=N/NC2=NCCCCC2)ccc1O | 5.7 | -8.1 | 9.2 | -2.2 | 1.3
Cc1ccccc1NC(=O)CC(C)S(=O)(=O)c1ccc2c(c1)NC(=O)CO2 (stereo not given) | 1.7 | / | 8.4 | -1.2 | -0.5
Cc1ccc(S(=O)(=O)Nc2ccc3c(c2)C(=O)N([C@H](C)CO)C[C@H](C)[C@@H](CN(C)C(=O)Nc2ccc(C(F)(F)F)cc2)O3)cc1 | 7.7 | / | 3.9 | 7.0 | 24.7*
O=C(Cc1ccc(F)cc1)N/N=C/c1ccc(-c2ccc(Cl)c(C(=O)O)c2)o1 | 1.7 | 0.4 | 5.5 | 0.8 | 7.1
O=C(NCc1ccco1)c1ccccc1NS(=O)(=O)c1ccc(Cl)s1 | 14.2 | -3.2 | -0.6 | 5.3 | 9.7
CCCCNc1c(-c2cccc(-c3ccc(OC)cc3)c2)nc2cc(C)ccn12 | 6.3 | / | 6.0 | 1.3 | 14.6
O=C(c1ccc(=O)oc1)N1CCCc2ccccc21 | 12.3 | -4.8 | 9.7 | 39.9* | 25.4*
Cc1ccc(S(=O)(=O)NCCCN2CCCC2)cc1 | 6.8 | / | 3.6 | 5.8 | 0.8
O=C(CN1C(=O)NC(c2ccccc2)(c2ccccc2)C1=O)Nc1ccc2[nH]c(=O)[nH]c2c1 | -1.0 | -4.3 | 0.1 | -4.9 | 24.9*
O=Cc1ccc(C(=O)OCC(=O)Nc2ccc(F)cc2F)cc1 | 2.1 | / | 2.9 | 46.6* | 8.2
CC12CCC(=O)N1C(C(=O)Nc1ccccc1N1CCOCC1)CS2 (stereo not given) | 1.6 | / | 3.8 | 6.9 | 0.6
COc1ccc(S(=O)(=O)N2CCN(c3nc(C)cc(C)n3)CC2)cc1 | 5.5 | / | 7.8 | 2.9 | 14.9
CC(C)(c1ccc(O)cc1)c1ccc(O)cc1 | 48.0* | / | 8.6 | -3.8 | -9.1
O=C(NCCc1ccccc1)C1CCCN1C(=O)Nc1cccc(Cl)c1 (stereo not given) | 26.5* | / | -0.7 | 7.7 | 6.4
O=C(CCCN1C(=O)/C(=C\c2ccco2)SC1=S)Nc1ccc2ccccc2c1 | -6.8 | 4.0 | -4.5 | -13.2 | 28.4*
O=C(O)CN1C(=O)C2C3CC(C2C1=O)C1C(c2ccc(Cl)cc2)c2sc(=O)[nH]c2SC31 (stereo not given) | 47.0* | 0.6 | 6.3 | 5.2 | 1.8
COc1ccc(-c2csc(/C(C#N)=C\c3ccc(O)c([N+](=O)[O-])c3)n2)cc1OC | 2.5 | -2.0 | 6.4 | 7.7 | 12.0
Cc1ccc(/C=C/C(=O)O)cc1S(=O)(=O)NCc1ccco1 | 2.9 | -3.6 | 7.7 | -7.9 | 4.0
CCN(c1ccccc1)S(=O)(=O)c1ccc(OC)c(NS(=O)(=O)c2cccs2)c1 | 29.9* | -5.2 | 0.4 | 3.9 | 10.2
O=C(COC(=O)c1cc(=O)[nH]c2ccccc12)NCc1ccccc1Cl | 2.4 | / | 1.1 | 2.3 | -2.0
CC1(C)CC=CC(COC(=O)c2ccccc2C(=O)O)C1 (stereo not given) | 29.4* | / | 7.0 | 23.3 | /
Cc1ccc(CNC(=O)Cn2cccc2C(=O)c2ccccc2C)cc1 | 26.6* | -4.4 | 7.0 | 1.3 | 6.0
